Sampled rows, rich in hits. Any-hit rate of the full collection: about 1.8%.
NR2E3 ag-1: activates human photoreceptor nuclear receptor NR2E3; Q9Y5X4; GST-NR2E3/biotin-RetCOR TR-FRET, 1536-well; inhibition of corepressor binding, % at 4.78 µM; 320,000 tested, 0.12% active;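 active means percent inhibition above the cutoff of mean plus 3 SD of all tested compounds, set per screening campaign, cut at about 20% in these data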;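 further: 0% = DMSO wells and 100% = biotin wells as full block of FRET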
Target sequence (Q9Y5X4 whole entry, looked up): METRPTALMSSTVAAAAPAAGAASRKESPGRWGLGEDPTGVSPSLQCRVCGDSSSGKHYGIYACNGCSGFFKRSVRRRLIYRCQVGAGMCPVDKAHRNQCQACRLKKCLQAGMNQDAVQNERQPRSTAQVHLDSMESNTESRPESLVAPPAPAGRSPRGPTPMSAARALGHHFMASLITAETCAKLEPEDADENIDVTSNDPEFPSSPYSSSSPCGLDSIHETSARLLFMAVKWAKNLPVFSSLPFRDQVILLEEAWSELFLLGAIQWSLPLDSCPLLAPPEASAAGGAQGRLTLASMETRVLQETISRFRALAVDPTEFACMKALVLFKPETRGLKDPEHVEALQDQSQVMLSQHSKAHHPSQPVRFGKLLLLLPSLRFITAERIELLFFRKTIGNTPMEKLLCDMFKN
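Assay system: NR2E3–RetCOR corepressor complex. Quantity: 1.35 nM GST-NR2E3. Buffer or medium: pH 7.5 Tris-based buffer. Reagent: biotinylated RetCOR corepressor at 7 nM final. Schedule: 5 h at 4 °C. Detection: TR-FRET, emission read at 617 and 671 nm. Replicates: one well per compound, singlicate testing.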
NR2E3 ag-2: activates human NR2E3 receptor | inhibition of corepressor binding, % at 3.98 µM | CHO-S Gal4-NCOR/VP16-NR2E3 two-hybrid, luciferase | 360,000 tested, 0.35% active;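 active means inhibition above the mean of all tested compounds plus 3 SD, cut at about 70% in these data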;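 further: 0% = DMSO with NR2E3 transfected cells and 100% = cells lacking NR2E3 construct; higher means lower luciferase signal from less NR2E3 corepressor binding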
PG9 binder: small molecules binding HIV-1 gp120 antibody PG9; inhibition, % at 6.7 µM; 360,000 tested, 0.43% active; AID 624416; TR-FRET gp120-PG9 antibody binding; in the data active means inhibition above about 8.5%
NR1D1 modulator: modulates human Rev-erb alpha binding to DNA. activity, % at 10 µM. Rev-erbα–FITC-DNA binding, fluorescence polarization, 90 min. 370,000 tested, 0.79% active. P20393;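 active means activity above about 14%, limit read from the data; passing the limit was not always enough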;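 further: 0% = DMSO wells with 35 nM protein and 100% = DMSO wells with 750 nM protein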
GalR3 antagonist: human GalR3 antagonism. inhibition, % at 3 µM. HEK293 GalR3-CNG cAMP membrane potential fluorescence; galR3 body fused to GalR1 C-terminus. O60755. AID 651719. 360,000 tested, 0.44% active;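 active means inhibition above the screen-wide average plus 3 SD, cut at about 13% in these data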;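 further: forskolin and galanin both at EC90 stimulate the cells; cAMP rise reported by CNG channel membrane potential dye signal; 0% = forskolin plus galanin with DMSO and 100% = forskolin alone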
Target sequence (O60755 1-299 limits assumed): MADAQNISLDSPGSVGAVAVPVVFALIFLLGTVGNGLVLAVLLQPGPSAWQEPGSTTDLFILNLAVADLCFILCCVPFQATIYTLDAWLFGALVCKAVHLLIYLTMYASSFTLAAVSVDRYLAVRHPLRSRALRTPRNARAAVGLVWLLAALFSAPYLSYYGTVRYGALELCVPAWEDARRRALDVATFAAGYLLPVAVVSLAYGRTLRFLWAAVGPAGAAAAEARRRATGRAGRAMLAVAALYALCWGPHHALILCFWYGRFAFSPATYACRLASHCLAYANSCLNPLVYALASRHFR
NR2E3 ag confirm-1: NR2E3 (human) agonism, confirmation; shares compounds with NR2E3 ag-1; cell-free NR2E3 corepressor release, TR-FRET, 5 h; activation (reported as inhibition), % at 3.98 µM; 360 tested, 39% active; AID 2379; in the data active means activation above about 20%
PPARg-NCOR2 ctr: releases PPARgamma from NCOR2 in NR2E3 counter-screen; 360 tested, 45% active; TR-FRET PPARg-NCOR2 coregulator interaction, biochemical; shares compounds with NR2E3 ag-1; inhibition, % at 3.98 µM; in the data active means inhibition above about 20%;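 further: 0% = DMSO vehicle and 100% = wells without protein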
NR2E3 ag confirm-2: NR2E3 agonism confirmed in two-hybrid assay | shares compounds with NR2E3 ag-2 | CHO-S mammalian two-hybrid NR2E3-NCOR, luciferase luminescence | inhibition, % at 3.98 µM | 2,300 tested, 51% active;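 active means average inhibition above a cutoff equal to the mean inhibition of all tested compounds plus one SD, cut at about 70% in these data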;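 further: 0% = DMSO in NR2E3 cells and 100% = DMSO in cells lacking NR2E3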
VP16 counter: GAL4-VP16 reporter inhibition in NR2E3 agonist counterscreen. 2,300 tested, 29% active. inhibition, % at 3.98 µM. shares compounds with NR2E3 ag-2. CHO-S GAL4-VP16 luciferase reporter, luminescence;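 active means mean inhibition above a cutoff equal to the average over all tested compounds plus one standard deviation, cut at about 70% in these data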;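 further: luciferase from a UAS reporter driven by GAL4-VP16 transactivation; 0% = DMSO with VP16-transfected cells and 100% = DMSO with cells lacking VP16; higher means less reporter light so more repression of VP16 activity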
PG9 binder conf: confirmation of small molecules binding HIV-1 gp120 antibody PG9; TR-FRET PG9 antibody binding, biochemical; AID 651571; shares compounds with PG9 binder; inhibition, % at 6.7 µM; 1,500 tested, 90% active; in the data active means inhibition above about 9%
PGV04 counter: binds control antibody PGV04 in PG9 binder counter-screen. shares compounds with PG9 binder. TR-FRET PGV04 antibody-gp120 binding, biochemical. inhibition, % at 6.7 µM. 1,500 tested, 95% active; in the data active means inhibition above about 9.5%
Rev-erbA confirm: confirmation of modulators of human Rev-erb alpha DNA binding | shares compounds with NR1D1 modulator | Rev-erb alpha FITC-DNA binding, fluorescence polarization, 90 min | activation, % at 25 µM | 3,000 tested, 61% active | AID 1259319;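 active means activation at or above a set limit, or at least 3 SD above the negative control mean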;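 further: 0% = 35 nM protein with DMSO and 100% = 750 nM protein high control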
RORg counter: RORgamma DNA-binding activity, dose-response counter-screen; shares compounds with NR1D1 modulator; purified RORgamma protein-FITC-DNA binding, fluorescence polarization; IC50, µM; 910 tested, 8% active;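 active means Compounds whose fitted half-maximal concentration for disrupting protein-DNA binding is below 10 micromolar; the record names Rev-erb in its text, so the target is in doubt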
Starred values were filed as active, the others as inactive; x = no result shown.

SMILES	NR2E3 ag-1	NR2E3 ag-2	PG9 binder	NR1D1 modulator	GalR3 antagonist	NR2E3 ag confirm-1	PPARg-NCOR2 ctr	PG9 binder conf	PGV04 counter	Rev-erbA confirm	others
C=C(C(=O)c1ccccc1)C(C)CC(=O)c1ccccc1 (centres undefined)	0	-2	-1	-6	-2	x	x	x	x	x
CSc1nc(Sc2ccccc2Cl)c2ccccc2n1	26*	-2	9.1*	3	-4	10	13	17*	22*	x
CC(=O)Nc1nonc1-c1nc2ccccc2n1CCC#N	3	0	-3	4	-4	x	x	x	x	x
CCc1cc2cc3c(cc2nc1SCC(=O)Nc1cc(C)on1)OCO3	23*	-14	21*	211*	-4	51*	62*	46*	66*	158*	RORg counter=>40
CN(C)C(CNC(=O)CCc1nc2sc3c(c2c(=O)[nH]1)CCCC3)c1ccccc1 (centres undefined)	3	-2	0	-1	-6	x	x	x	x	x
COc1cccc(-c2noc(-c3cccnc3)n2)c1	-2	-108	-3	1	-5	x	x	x	x	x
Brc1cc(Br)c2ncnc(N3CCCCC3)c2c1	34*	-16	38*	76*	5	34*	29*	54*	63*	40*	RORg counter=2.8*
Cc1ccc(C(=O)Nc2nc3ccccc3c(=O)s2)cc1	23*	6	73*	69*	-4	43*	46*	78*	89*	35*	RORg counter=2.1*
O=C(CSc1nc(Cc2ccccc2)nc2ccccc12)Nc1ccc2c(c1)OCCO2	28*	18	8	33*	-11	-4	17	x	x	27*
COc1ccc(CN2C(=O)N3Cc4ccccc4C3CS2(=O)=O)cc1 (centres undefined)	x	x	x	5	x	x	x	x	x	x
CCCCCCCCNC(=O)C1CSCCS(=O)(=O)N1Cc1ccc(F)cc1 (centres undefined)	x	x	x	-1	x	x	x	x	x	x
O=C(CSc1ncnc2c1oc1ccccc12)Nc1ccccc1C(F)(F)F	44*	8	66*	348*	-1	70*	74*	27*	75*	341*
CC(=O)N1CCCc2cc(S(=O)(=O)N3CCCC(C(=O)N4CCN(c5cc(C)ccc5C)CC4)C3)ccc21 (centres undefined)	-4	98*	-1	17*	-3	x	x	x	x	18*	NR2E3 ag confirm-2=91*;VP16 counter=79*
O=C(CCCn1c(=S)[nH]c2cc3c(cc2c1=O)OCO3)NCc1cccc(Cl)c1	28*	0	17*	48*	1	18	22*	13*	23*	30*	RORg counter=>40
CCOc1ccc(Br)cc1C(=O)Nc1ccc(C(=O)NCC(C)C)cc1	34*	5	24*	6	4	33*	38*	24*	31*	x
O=C(CNS(=O)(=O)c1ccccc1Br)OCC(=O)N1CCc2ccccc21	-4	-3	2	1	3	x	x	x	x	x
O=C(NCCc1ccccc1)OCc1cn(Cc2ccc(C(F)(F)F)cc2)nn1	x	x	x	-5	x	x	x	x	x	x
COc1cc(-c2nc3c4ccccc4nc(=S)n3[nH]2)cc(OC)c1OC	4	0	2	0	-2	x	x	x	x	x
CCC(=O)c1ccccc1OCC(=O)Nc1c(C)cccc1C	0	-4	1	3	0	x	x	x	x	x
CCCCCn1c(SCC#N)nc2cc(C(=O)NCC3CCCO3)ccc2c1=O (centres undefined)	22*	4	68*	71*	1	1	6	x	x	38*
Cc1ccc(-n2c(C)cc(C(=O)COc3cccnc3[N+](=O)[O-])c2C)cc1	-2	68	-1	0	-7	x	x	x	x	x	NR2E3 ag confirm-2=29;VP16 counter=50
Cc1cccc(-c2cccc3c4c([nH]c23)[C@@H]2C[C@H]3[C@@H](C(=O)N2CC4)[C@H](C)ON3C)c1	x	x	x	3	x	x	x	x	x	x
S=c1nc(SCc2ccccc2)[nH]c2ccccc12	35*	68	7	29*	-6	36*	55*	x	x	10	NR2E3 ag confirm-2=18;VP16 counter=-40
N#Cc1cccc(CNCC(=O)N2CCC3(CC2)OCCO3)c1	x	x	x	2	x	x	x	x	x	x
COC(=O)CCC(=O)Nc1sc(C)c(C)c1C(N)=O	3	-24	2	0	1	x	x	x	x	x
SMILES	NR2E3 ag-1	NR2E3 ag-2	PG9 binder	NR1D1 modulator	GalR3 antagonist	NR2E3 ag confirm-1	PPARg-NCOR2 ctr	PG9 binder conf	PGV04 counter	Rev-erbA confirm	others
Cc1cccc(C)c1NC(=O)COc1ccccc1C(=O)Nc1ccc(Br)cn1	44*	-30	62*	118*	-1	42*	49*	61*	83*	92*	RORg counter=>40
Cc1sc2nc(SCC(=O)NCc3ccco3)n(Cc3ccccc3)c(=O)c2c1C	38*	-36	20*	37*	-1	7	9	14*	20*	31*
COC(=O)[C@]12C[C@H](CC(=O)NCCc3ccccc3OC)C(=O)N(Cc3cccc4ccccc34)C1=C[C@H](C(C)C)O[C@@H]2C1CC1	x	x	x	6	x	x	x	x	x	x
Cc1ccc(CNC(=O)O[C@H]2CC[C@@]34CCCN3C(=O)CCC[C@H]4C2)cc1	x	x	x	6	x	x	x	x	x	x
C=CCN(C)C(C#Cc1ccccc1)Cc1ccccc1 (centres undefined)	x	x	x	-5	x	x	x	x	x	x
COc1ccc2nc(C)cc(SCC(=O)Nc3c(C)cc(C)cc3C)c2c1	36*	-17	-1	412*	-3	-55	-55	x	x	19*
COC(=O)C1CN(Cc2cn(CCC3OCCO3)nn2)CCS(=O)(=O)N1Cc1ccc(C)cc1 (centres undefined)	x	x	x	2	x	x	x	x	x	x

Screens as filed in PubChem BioAssay.
